Assay results: publication PMC11900868 (Science Advances, 2025)

Test system: CCl4-induced liver fibrosis mice
Test: Res treatment of CCl4-induced liver fibrosis, histology and immunohistochemistry
Assay type: in vivo, male Balb/c mice
Details: CCl4 10 weeks then discontinued; 10 mg/kg intraperitoneal twice a week
Method in brief: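 Fibrosis induced in male Balb/c mice by intraperitoneal 20% CCl4 in olive oil twice weekly: 0.1 ml week 1, 0.15 ml week 2, 0.2 ml thereafter. After 10 weeks, CCl4 stopped and resveratrol given intraperitoneally at 10 mg/kg twice weekly for 1 or 3 weeks. Liver sections stained with H&E and Sirius red, plus α-SMA and FAP immunostaining. Percent positive area quantified; mean ± SD, ANOVA.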

Compound: Oc1ccc(/C=C/c2cc(O)cc(O)c2)cc1 [Res, resveratrol]
- fibrotic tissue, HSCs activation and FAP expression after 1 week of treatment: significant reduction in fibrotic tissue, HSCs activation, and FAP expression levels
- fibrotic tissue, HSCs activation and FAP expression after 3 weeks of treatment: all parameters approached normal levels
